Assay outcomes (PubChem)
STAT3 inh: IL-6 driven STAT3 reporter inhibitors, primary screen, U3A cells, luciferase, luminescence, MLSCN library; inhibition, % at 5.5 µM; 0.89% of 190,000 active; IL-6 STAT3-luciferase reporter; host cell line lacks STAT1;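 active = inhibition above the mean inhibition across all screened compounds plus 3 SD, cut at about 44% in these data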;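 note: 0% = DMSO only wells and 100% = 100 µM nifuroxazide control wells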
STAT1 activator: STAT1 signaling activators, primary screen, cell-based, HTS, luciferase reporter; NIH 3T3 STAT1-luciferase reporter, IFN-gamma, luminescence; 100% = IFN-gamma alone, no compound; 2.6% of 200,000 active; activation (% of control), % at 5.5 µM; AID 932, 2007;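 active = activation above the screen-wide mean activation plus 3 SD, cut at about 130% in these data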;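 note: raw ratio to IFN-gamma control signal so 100% means no change and 0% no light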
STAT1 blocker: STAT1 signaling inhibitors, primary screen, cell-based, HTS, luciferase reporter. NIH 3T3 STAT1-luciferase reporter, IFN-gamma, luminescence. AID 920, 2007. 0.35% of 200,000 active. inhibition, % at 5.5 µM;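 active = inhibition above a set limit, the mean inhibition across all tested compounds plus 3 SD, cut at about 34% in these data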;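 note: 0% = IFN-gamma with DMSO and 100% = IFN-gamma with 300 µM nifuroxazide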
STAT3 activator: IL-6 driven STAT3 reporter potentiators, primary screen, U3A cells, luciferase, luminescence, MLSCN library; IL-6 STAT3-luciferase reporter; 100% = signal with IL-6 EC80 alone; activation (% of control), % at 5.6 µM; 0.91% of 190,000 active;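 active = activation above the screen-wide mean of compound activation plus 3 SD, cut at about 130% in these data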;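 note: 0% = background luminescence of wells with medium and substrate only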
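system = STAT3-luciferase reporter U3A cells | reagent = IL-6 stimulus at 33 ng/mL final | timing = 1 h compound pre-exposure, 6 h IL-6 stimulation, 37 °C | measured by = luminescence | evaluation = % activation versus median of IL-6-stimulated wells | control set = IL-6-only wells as 100% reference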
APP 5'UTR act: activators of APP 5'UTR luciferase reporter, primary screen, SH-SY5Y cells. SH-SY5Y APP 5'UTR luciferase reporter, luminescence; zero percent = DMSO vehicle wells. activation, % at 2 µM. 1% of 190,000 active;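 active = activation above a set limit, based on mean plus 3 SD of controls, cut at about 140% in these data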
NF-kB expr up: activators of NF-kB expression in neurons, primary screen, cell-based, HTS | human neuronal cells, NF-kB reporter expression; active compounds read high | fold change at 12.5 µM | 1.6% of 190,000 active; in the data active = fold change above about 3.3
The depositor's hits bear a star; x = not tested or not shown. In the library only some 5.1% were active in any assay of this set; here they are far more common.

SMILES | STAT3 inh | STAT1 activator | STAT1 blocker | STAT3 activator | APP 5'UTR act | NF-kB expr up
CCCCOc1ccc(-c2nnn(CC(=O)NCc3ccco3)n2)cc1 | -5 | 118 | -19 | 108 | 7 | 1.9
Cc1ncc([N+](=O)[O-])n1CC(=O)N/N=C/c1ccccc1F | 7 | 87 | 13 | 96 | -17 | 1.1
COC(=O)N/N=C(/c1ccccc1)C1CCCCC1 | 3 | 96 | 3 | 99 | 5 | 5.6*
CO/N=C/C(=N\Nc1cc(OC)cc(OC)c1)C(=O)c1ccccc1 | -1 | 104 | -5 | 102 | -18 | 1.1
CC(C)c1ccc(-n2nc3ccc(N)cc3n2)cc1 | 22 | 84 | 17 | 83 | 117 | 4.9*
CN(C)c1nc(OCCOC(=O)COc2ccc(Cl)cc2Cl)nc(N(C)C)n1 | -4 | 110 | -9 | 107 | -6 | 0.99
CCc1ccc(-c2ccc(SCc3ccccn3)nn2)cc1 | 14 | 140* | -46 | 93 | 45 | 2
O=C(Cc1cccs1)Nc1nc2c(ccc3ccccc32)s1 | -70 | 102 | -2 | 159* | 12 | 1.2
CCCCN(CC)C(=O)C1CCC(=O)N(c2ccc(OC)cc2)C1c1ccc(OC)c(OC)c1 (configuration not stated) | 5 | 101 | -1 | 102 | -3 | x
Cc1ccc(-c2cc(C(F)(F)F)n3nc(C(=O)NCCCn4ccnc4)cc3n2)cc1C | 7 | 101 | -1 | 98 | 1 | 0.83
CCCc1cc(C(=O)Nc2ccccc2C(=O)OC)no1 | -4 | 107 | -8 | 108 | -10 | 1.2
COc1ccc(-c2cc(C(=O)Nc3ccccc3F)on2)cc1 | 24 | 127 | -29 | 85 | 25 | 1.8
CCc1nnc(NC(=O)CSc2nc3c(cc2C#N)CCCC3)s1 | 10 | 107 | -7 | 95 | 199* | 2.4
CCCCCOC(=O)NCC(O)c1ccccc1 (configuration not stated) | 2 | 144* | -49 | 103 | 105 | 2.9
COc1cccc2cc(-c3nc(-c4cccs4)cs3)c(=O)oc12 | -5 | 133* | -37 | 105 | 105 | 1.3
c1ccc(SCc2nc(-c3cccnc3)no2)cc1 | 6 | 133* | -38 | 96 | 46 | 3.1
COc1cc(/C=C/C(=O)O)cc(S(=O)(=O)N(CC(C)C)CC(C)C)c1OC | 1 | 100 | -1 | 106 | 23 | 1.3
CC(=O)c1ccc(N/C=C\C(=O)c2ccc(C)cc2)cc1 | 10 | 148* | -54 | 94 | 127 | 1
CN(C)S(=O)(=O)c1ccc(C(=O)Nc2nc3ccccc3[nH]2)cc1 | 2 | 143* | -51 | 100 | 101 | 1.2
COc1ccc(-c2cc(=O)c3cc(O)ccc3o2)cc1 | x | 145* | -51 | x | 129 | 6.5*
O=S(=O)(CCc1nc2ccccc2s1)c1ccc(Cl)cc1 | 6 | 95 | 5 | 99 | -13 | 1.1
CCCNC(=O)c1cc(-c2ccc(Br)cc2)on1 | 5 | 120 | -22 | 99 | 10 | 3.6*
Cc1ccc(CNC(=S)N2CCOCC2)cc1 | 4 | 92 | 7 | 103 | 25 | 1.1
CC1Cc2cc(/C(O)=C3/C(=O)C(=O)N(CCCn4ccnc4)C3c3ccco3)ccc2O1 (configuration not stated) | 8 | 132* | -35 | 97 | 91 | 0.75
N#C/C(=C(/O)COC(=O)CSc1ccc(Cl)cc1)c1nc2ccccc2[nH]1 | 6 | 87 | 14 | 97 | 1 | 3.9*
SMILES | STAT3 inh | STAT1 activator | STAT1 blocker | STAT3 activator | APP 5'UTR act | NF-kB expr up
Cc1ccc(N/C(N)=N/c2nc(C)cc(N3CCCCC3)n2)c(C)c1 | 41 | 65 | 36* | 70 | -12 | 1
O=C(CSc1nnnn1-c1ccccc1)Nc1nsc(-c2ccc(Cl)cc2)n1 | 22 | 99 | 3 | 85 | -4 | 0.56
O=C(Nc1nc2ccc(F)cc2s1)c1ccccn1 | 96* | 35 | 70* | 22 | 30 | 0.43
O=C1/C(=C/c2ccccn2)COc2ccccc21 | 4 | 96 | 3 | 98 | -5 | 1.3
O=C(CCc1ccccc1)Nc1ccc(F)cc1F | 4 | 109 | -10 | 98 | -47 | 1.8
CC1(C)Cc2nc3sc4c(SCC(=O)NCc5ccco5)ncnc4c3cc2CO1 | 6 | 124 | -26 | 97 | 12 | 1.6
Cn1nc(CC(=O)NCc2ccc(F)cc2)c2ccccc2c1=O | 32 | 86 | 15 | 78 | 4 | 0.88
CC1C(=O)CC(c2ccco2)NC1c1ccco1 (configuration not stated) | -4 | 105 | -5 | 101 | 4 | 0.94
O=C(Nc1nccs1)Oc1ccccc1 | 4 | 97 | 3 | 99 | 3 | 0.92
Clc1ccc(-c2nc(C3CCCCC3)no2)cc1 | 12 | 132* | -36 | 99 | 108 | 1.9
O=C(O)CCCN1C(=O)/C(=C\c2ccco2)SC1=S | 14 | 86 | 13 | 91 | 13 | 0.63
COc1ccc(C2(C(=O)Nc3ccc(C)cc3)CCOCC2)cc1 | 14 | 102 | -4 | 92 | -3 | 1
CC(C)C(=O)Nc1ccccc1C(=O)OCC(=O)c1ccc2c(c1)OCCO2 | -8 | 139* | -43 | 102 | 31 | 0.85
Clc1c(CSc2nc3ccccc3o2)nc2sccn12 | 16 | 127 | -29 | 90 | 136* | 8.1*
Cc1[nH]n(-c2cccc(Cl)c2)c(=O)c1C=NCc1ccco1 | 29 | 128 | -32 | 77 | 145* | 6.7*
COc1cc2c(cc1NC(=O)c1cccc(S(=O)(=O)N(C)C)c1)oc1ccccc12 | 6 | 134* | -38 | 96 | 20 | 1.4
Cc1cccc(NS(=O)(=O)c2cc([N+](=O)[O-])ccc2C)n1 | 3 | 103 | -4 | 104 | -16 | 0.86
CCOC(=O)c1sc(=NC(=O)c2ccc(Cl)s2)n(C)c1C | -47 | 151* | -54 | 137* | 146* | 1.5
COc1cccc(OC)c1C(=O)N1CCN(Cc2ccccc2C)CC1 | -8 | 102 | -2 | 111 | 2 | 0.94
Brc1ccc(-c2nnc(-c3cccnc3)c3conc23)cc1 | -37 | 102 | -2 | 134* | -7 | x
O=C(NCCN1CCN(S(=O)(=O)c2ccc([N+](=O)[O-])cc2)CC1)C(=O)Nc1ccccc1 | 3 | 102 | -2 | 99 | 7 | 1.1
O=C1c2ccccc2S(=O)(=O)N1CC1CC(c2ccccc2)=NO1 (configuration not stated) | -21 | 132* | -35 | 119 | 35 | 2.6
Cc1ccccc1-c1nnc(SCc2ccccc2F)o1 | 2 | 148* | -53 | 101 | 142* | 6.4*
CCOC(=O)c1nnn(-c2nonc2N)c1CSc1nnc(N)s1 | 6 | 103 | -4 | 98 | 7 | 1.3
CC1CC1C(=O)Nc1nc(-c2ccc(Cl)s2)cs1 (configuration not stated) | 24 | 90 | 10 | 83 | 15 | 1.1
